From ChEMBL document CHEMBL3877296, “Design, synthesis, and biological evaluation of novel alkylsulfanyl-1,2,4-triazoles as cis-restricted combretastatin A-4 analogues” (Eur J Med Chem, 2017) come the findings set out here.

A short description of test [1]: Cytotoxicity against human PC3 cells assessed as growth inhibition after 48 hrs by MTT assay. In kind it is functional, cell-based. To be noted: PC-3, 48 h. In short, it runs like this:
(§1)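 Cells were kept in DMEM with 10% FBS and seeded at 5000 cells/well, then attached for 24 h at 37 °C. Compounds came from 20 mM DMSO stocks, serially diluted in medium, with 0.1% DMSO as vehicle control. After 48 h at 37 °C, MTT (5 mg/mL) was added for 4 h, formazan dissolved in DMSO and A570 read. IC50 was fitted from % inhibition versus control, mean of three independent experiments.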

Test [2] in a line: Cytotoxicity against human HCT116 cells assessed as growth inhibition after 48 hrs by MTT assay. In kind it is functional, cell-based. Conditions: HCT-116, 48 h. In a few lines: as §1
Test [3] is described as follows: Cytotoxicity against human HepG2 cells assessed as growth inhibition after 48 hrs by MTT assay. The class given is functional, cell-based. Conditions: HepG2, 48 h. In short, it runs like this: as §1
For orientation: Tetrazolium dyes change colour on reduction, which living cells bring about.

Test [4] in a line: Cytotoxicity against human HT-29 cells assessed as growth inhibition after 48 hrs by MTT assay. Conditions: HT-29, 48 h. In kind it is functional, cell-based. In short, it runs like this: as §1
The species entered for test [5] is Sus scrofa. The test is described as follows: Inhibition of porcine brain tubulin polymerization at 10 uM in presence of GTP by spectrophotometric method relative to control. In a few lines:
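Tubulin was purified from pig brain microtubule protein by three temperature-driven assembly/disassembly cycles, then phosphocellulose chromatography. Polymerization ran in PEM buffer (100 mM PIPES, 1 mM MgCl2, 1 mM EGTA) with 1 mM GTP and 5% glycerol at 37 °C, followed by light scattering at 340 nm. Percent inhibition came from plateau absorbance, with a DMSO negative control and a CA-4 reference run the same day.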

Usually IC50 stands for the point on the concentration scale where inhibition reaches its midpoint. As a reminder, the inhibition is how much of the control response was suppressed. As for `COc1ccc(-n2c(SCC(=O)c3ccc(F)cc3)nnc2-c2cc(OC)c(OC)c(OC)c2)cc1`, the IC50 was 58.2 µM in test [1], above 60 µM in test [2], 10.7 µM in test [3] and 42.5 µM in test [4]. For the same molecule, the inhibition in test [5] came out at 12%.
For the molecule `COc1cc(-c2nnc(SCC(=O)c3ccc(F)cc3)n2-c2ccc(N(C)C)cc2)cc(OC)c1OC`, the IC50 in test [1] was 42.3 µM; in test [2], 31.1 µM; in test [3], above 60 µM; in test [4], 78 µM.
Regarding `COc1ccc(-n2c(SCc3ccc(C)cc3)nnc2-c2cc(OC)c(OC)c(OC)c2)cc1`, the IC50 in test [1] is 56.5 µM; in test [2], 33.3 µM; in test [3], 31.6 µM; in test [4] it was above 60 µM. For the same molecule, the inhibition in test [5] was 15%.
Taken in the same sequence, the figures for `COc1ccc(CSc2nnc(-c3cc(OC)c(OC)c(OC)c3)n2-c2ccc(N(C)C)cc2)cc1` were above 60 µM, 1.15 µM, above 60 µM, above 60 µM and 49%.
`CCOC(=O)CSc1nnc(-c2cc(OC)c(OC)c(OC)c2)n1-c1ccc(OC)cc1`: the IC50 in test [1], in test [2], in test [3] and in test [4] was above 60 µM in each case.
On to `COc1cc(-c2nnc(SCC(=O)c3ccccc3)n2-c2ccc(N(C)C)cc2)cc(OC)c1OC`, for which the IC50 was found to be 38.6 µM in test [1], 42.5 µM in test [2], 18.9 µM in test [3] and 45.1 µM in test [4]. The inhibition in test [5] stood at 16%.
`COc1cc(-c2nnc(SCc3ccccc3)n2-c2ccc(N(C)C)cc2)cc(OC)c1OC`: the IC50 was 55.8 µM in test [1], 54 µM in test [2], above 60 µM in test [3] and above 60 µM in test [4].
On to `COc1ccc(NC(=O)CSc2nnc(-c3cc(OC)c(OC)c(OC)c3)n2-c2ccc(N(C)C)cc2)cc1`, for which the IC50 was 56.1 µM in test [1], above 60 µM in test [2], above 60 µM in test [3] and 51.4 µM in test [4].
On to `COc1cc(-c2nnc(SCc3ccc(F)cc3)n2-c2ccc(N(C)C)cc2)cc(OC)c1OC`, for which the IC50 in test [1] was 46.5 µM; in test [2] it was above 60 µM; in test [3], 26.4 µM; in test [4], 44.3 µM.
In the case of `COc1ccc(CSc2nnc(-c3cc(OC)c(OC)c(OC)c3)n2-c2ccc(OC)cc2)cc1`, the IC50 was 40.3 µM in test [1], 49.6 µM in test [2], 41.1 µM in test [3] and above 60 µM in test [4]. Besides, the inhibition in test [5] came out at 29%.
Regarding `COc1cc(-c2nnc(SCC(=O)C3CC3)n2-c2ccc(N(C)C)cc2)cc(OC)c1OC`, the IC50 is 45.9 µM in test [1], above 60 µM in test [2], above 60 µM in test [3] and above 60 µM in test [4].
In the case of `COc1ccc(C(=O)CSc2nnc(-c3cc(OC)c(OC)c(OC)c3)n2-c2ccc(N(C)C)cc2)cc1`, the IC50 is 22 µM in test [1], above 60 µM in test [2], 18.8 µM in test [3] and 64 µM in test [4]. The inhibition in test [5] was 38%.
Take `CCSc1nnc(-c2cc(OC)c(OC)c(OC)c2)n1-c1ccc(N(C)C)cc1`: the IC50 was 46.2 µM in test [1], above 60 µM in test [2], above 60 µM in test [3] and above 60 µM in test [4].
`COc1cc(-c2nnc(S)n2-c2ccc(N(C)C)cc2)cc(OC)c1OC`: the IC50 in test [1], in test [2], in test [3] and in test [4] was above 60 µM each time.
Consider `COc1ccc(-n2c(SC)nnc2-c2cc(OC)c(OC)c(OC)c2)cc1`, for which the IC50 in test [1], in test [2], in test [3] and in test [4] was above 60 µM throughout.
For `COc1ccc(-n2c(SCC(=O)c3ccc(OC)c(O)c3)nnc2-c2cc(OC)c(OC)c(OC)c2)cc1`, the IC50 in test [1], in test [2], in test [3] and in test [4] was above 60 µM each time.
For `COc1ccc(C(=O)CSc2nnc(-c3cc(OC)c(OC)c(OC)c3)n2-c2ccc(N(C)C)cc2)cc1O`, the IC50 was above 100 µM in test [1], above 100 µM in test [2], above 100 µM in test [3] and above 60 µM in test [4].
As to `COc1ccc(-n2c(SCc3ccc(F)cc3)nnc2-c2cc(OC)c(OC)c(OC)c2)cc1`, the IC50 was found to be 35 µM in test [1], 38.7 µM in test [2], 35 µM in test [3] and 50.7 µM in test [4].
On to `CCSc1nnc(-c2cc(OC)c(OC)c(OC)c2)n1-c1ccc(OC)cc1`, for which the IC50 in test [1] is 57.7 µM; in test [2] it was above 60 µM; in test [3], above 60 µM; in test [4], above 60 µM.
For `COc1ccc(C(=O)CSc2nnc(-c3cc(OC)c(OC)c(OC)c3)n2-c2ccc(OC)cc2)cc1`, the IC50 in test [1] was above 60 µM; in test [2], above 60 µM; in test [3], 18.1 µM; in test [4], above 60 µM. Also, the inhibition in test [5] stood at 30%.
In the case of `COc1cc(-c2nnc(SC)n2-c2ccc(N(C)C)cc2)cc(OC)c1OC`, the IC50 in test [1], in test [2], in test [3] and in test [4] was above 60 µM each time.
Take `COc1ccc(NC(=O)CSc2nnc(-c3cc(OC)c(OC)c(OC)c3)n2-c2ccc(OC)cc2)cc1`: the IC50 was 25.8 µM in test [1], above 60 µM in test [2], above 60 µM in test [3] and 45.2 µM in test [4]. Moreover, the inhibition in test [5] is 10%.
As for `COc1ccc(-n2c(S)nnc2-c2cc(OC)c(OC)c(OC)c2)cc1`, the IC50 in test [1] is above 60 µM; in test [2], above 60 µM; in test [3], 57.5 µM; in test [4], above 60 µM.
Turning to `CCOC(=O)CSc1nnc(-c2cc(OC)c(OC)c(OC)c2)n1-c1ccc(N(C)C)cc1`, the IC50 in test [1] is above 60 µM; in test [2], above 60 µM; in test [3] it was above 60 µM; in test [4], 28.8 µM.
For the molecule `COc1ccc(-n2c(SCC(=O)c3ccc4ccccc4c3)nnc2-c2cc(OC)c(OC)c(OC)c2)cc1`, the IC50 in test [1] is above 60 µM; in test [2], above 60 µM; in test [3], above 60 µM; in test [4], 53.4 µM.
Consider `COc1cc(-c2nnc(SCC(=O)c3ccc4ccccc4c3)n2-c2ccc(N(C)C)cc2)cc(OC)c1OC`, for which the IC50 in test [1] is 18.1 µM; in test [2], 54.5 µM; in test [3], above 60 µM; in test [4], above 60 µM. In test [5], the inhibition was found to be 26%.
`COc1ccc(/C=C\c2cc(OC)c(OC)c(OC)c2)cc1O` [COMBRETASTATIN A4]: the IC50 came out at 22 µM in test [1], 6.1 µM in test [2], 5.29 µM in test [3] and 1.96 µM in test [4]. In test [5], the inhibition stood at 80%.
In the case of `COc1ccc(-n2c(SCC(=O)c3ccccc3)nnc2-c2cc(OC)c(OC)c(OC)c2)cc1`, the IC50 in test [1] was above 60 µM; in test [2], above 60 µM; in test [3] it was 16.2 µM; in test [4] it was above 60 µM.
As for `COc1cc(-c2nnc(SCC(=O)Nc3ccc(Cl)cc3)n2-c2ccc(N(C)C)cc2)cc(OC)c1OC`, the IC50 in test [1] is above 60 µM; in test [2], 39.3 µM; in test [3] it was above 60 µM; in test [4], above 60 µM. Further, the inhibition in test [5] was found to be 17%.
For `COc1ccc(-n2c(SCC(=O)C3CC3)nnc2-c2cc(OC)c(OC)c(OC)c2)cc1`, the IC50 in test [1] is 37.2 µM; in test [2], above 60 µM; in test [3] it was above 60 µM; in test [4], above 60 µM. In test [5], the inhibition came out at 36%.
For `COc1cc(-c2nnc(SCc3ccc(C)cc3)n2-c2ccc(N(C)C)cc2)cc(OC)c1OC`, the IC50 in test [1] was 37.3 µM; in test [2], above 60 µM; in test [3], above 60 µM; in test [4], 27.4 µM. Moreover, the inhibition in test [5] was found to be 21%.
`COc1ccc(-n2c(SCc3ccccc3)nnc2-c2cc(OC)c(OC)c(OC)c2)cc1`: the IC50 in test [1] was 34.1 µM; in test [2] it was 42.4 µM; in test [3], above 60 µM; in test [4] it was above 60 µM. Besides, the inhibition in test [5] was 16%.
